Experimental data published in ChEMBL document CHEMBL4024804 (J Med Chem, 2018).
Active and inactive are the calls of the source. The rule behind the calls is not given here.

How the values were obtained:
[1] = test system: RPMI-7951; experiment: Cytotoxicity against human RPMI7951 cells after 72 hrs by MTS assay; assay type: functional, cell-based; details: RPMI-7951, 72 h
Method in brief: (§1)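 Melanoma cells grown in DMEM with 10% FBS and seeded at 1800–3500 cells per well, then incubated overnight. Cells treated for 72 h with 10 concentrations from 0.03 nM to 1 μM, with DMSO vehicle, in four replicates. MTS added for at least 1 h at 37 °C and absorbance read at 490 nm. IC50 obtained by nonlinear regression.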

[2] = test system: A-375; experiment: Cytotoxicity against human A375 cells after 72 hrs by MTS assay; assay type: functional, cell-based; details: A-375, 72 h; method in brief: as §1
[3] = test system: M14; experiment: Cytotoxicity against human M14 cells after 72 hrs by MTS assay; assay type: functional, cell-based; details: M14, 72 h; method in brief: as §1
[4] = test system: Liver; experiment: Half life in human liver microsomes by UPLC-MS analysis; assay type: ADME, microsome
Method in brief: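 Compound at 10 mM in DMSO diluted into human liver microsomes (0.6381 mg/mL protein) in 0.1 M potassium phosphate pH 7.4 with EDTA. NADPH regenerating system added, incubated at 37 °C for 0–4 h in triplicate. Quenched with cold acetonitrile containing warfarin as internal standard, analysed by UPLC–MS SIR. ke from log-linear regression; t1/2 = ln 2/ke.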

[5] = test system: A-375; experiment: Induction of morphological changes in human A375 cells xenografted in nude mouse assessed as less microvessel density at 15 mg/kg, ip administered every other day for 2 weeks by immunohistochemical analysis; assay type: functional, organism-based
[6] = species: Homo sapiens; experiment: Inhibition of tubulin polymerization in human WM164 cells assessed as fragmentation of microtubules at 100 nM after 18 hrs using DAPI by immunofluorescence-based confocal microscopic method; assay type: cell-based
Method in brief: (§2)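 WM164 cells on glass coverslips (125 000 cells/well), incubated overnight, treated 18 h with 100 nM compound or DMSO vehicle. Stained with anti-α-tubulin and Alexa Fluor 647 anti-mouse IgG, mounted in DAPI-containing medium, and imaged by confocal microscopy.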

[7] = test system: A-375; experiment: Antitumor activity against human A375 cells xenografted in nude mouse assessed as tumor growth inhibition at 30 mg/kg, ip administered every other day for 2 weeks relative to control; assay type: functional; details: A-375, ip, 336 h, read-out: TGI
Method in brief: (§3)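 Nude mice 6–8 weeks old; 2 × 10^6 A375 cells in FBS-free medium with Matrigel injected sc into dorsal flank. At about 100 mm3 mice were randomized, n = 8. Drug in 2:1 PEG300/PBS given ip every other day. Volume measured by caliper three times weekly (a × b2 × 0.5).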

[8] = test system: A-375; experiment: Antitumor activity against human A375 cells xenografted in nude mouse assessed as decrease in tumor weight at 30 mg/kg, ip administered every other day for 2 weeks; assay type: functional, organism-based; details: 30 mg/kg
Method in brief: (§4)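 Nude mice (6–8 weeks) injected subcutaneously in dorsal flank with 2 × 10^6 A375 cells in Matrigel. At ~100 mm3, randomized (n = 8). Compound given ip every other day in 2:1 PEG300/PBS; vehicle equal parts PEG300/PBS. Tumors weighed at sacrifice; mean ± SEM, ANOVA with Dunnett's test versus vehicle.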

[9] = test system: RPMI-7951; experiment: Antimigratory activity in human RPMI7951 cells assessed as wound closure at 25 nM after 18 hrs (reference value: 71.8 +/- 1.8%); assay type: functional
[10] = test system: A-375; experiment: Induction of apoptosis in human A375 cells xenografted in nude mouse assessed as increase in cleaved caspase-3 levels at 15 mg/kg, ip administered every other day for 2 weeks by immunohistochemical analysis; assay type: functional, organism-based
Method in brief: (§5)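 Formalin-fixed, paraffin-embedded A375 xenograft tumors from mice dosed ip every other day (2:1 PEG300/PBS). Serial sections immunostained with rabbit anti-cleaved caspase 3 antibody by the ABC-DAB method.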

[11] = test system: DU-145; experiment: Cytotoxicity against human DU145 cells after 72 hrs by MTS assay; assay type: functional, cell-based; details: DU-145, 72 h
Method in brief: (§6)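 Cells treated 72 h at 10 concentrations, 0.03 nM–1 μM, n = 4. MTS read at 490 nm; IC50 by nonlinear regression. RI = resistant IC50 / parental IC50.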

[12] = test system: A-375; experiment: Antimigratory activity in human A375 cells after 22 hrs by wound healing assay; assay type: functional, cell-based
Method in brief: (§7)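 A375 and RPMI7951 monolayers seeded overnight (200 000 cells/well, triplicate), scratched with a pipet tip, washed, then given medium with 5 or 25 nM compound; untreated control wells. Imaged at 0 h and at 18 h (RPMI7951) or 22 h (A375); wound channel area measured and percent closure calculated. Dunnett's test versus control.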

[13] = Cytotoxicity against human DU145-TxR cells after 72 hrs by MTS assay; assay type: functional, cell-based; method in brief: as §6
[14] = test system: A-375; experiment: Induction of apoptosis in human A375 cells xenografted in nude mouse assessed as increase in cleaved caspase-3 levels at 30 mg/kg, ip administered every other day for 2 weeks by immunohistochemical analysis; assay type: functional, organism-based; method in brief: as §5
[15] = Resistance index, ratio of IC50 for human PC3-TxR cells to IC50 for human PC3 cells; assay type: functional
Method in brief: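 Cells were treated 72 h with 10 concentrations from 0.03 nM to 1 μM, four replicates, A490 read. IC50 by nonlinear regression. RI = IC50 resistant / IC50 parental.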

[16] = test system: A-375; experiment: Antitumor activity against human A375 cells xenografted in nude mouse assessed as decrease in tumor weight at 15 mg/kg, ip administered every other day for 2 weeks; assay type: functional, organism-based; method in brief: as §4
[17] = test system: A-375; experiment: Induction of morphological changes in human A375 cells xenografted in nude mouse assessed as less microvessel density at 30 mg/kg, ip administered every other day for 2 weeks by immunohistochemical analysis; assay type: functional, organism-based
[18] = species: Homo sapiens; experiment: Inhibition of tubulin polymerization in human WM164 cells assessed as decrease in polymeric tubulin filaments at 100 nM after 18 hrs using DAPI by immunofluorescence-based confocal microscopic method; assay type: cell-based; method in brief: as §2
[19] = species: Homo sapiens; experiment: Inhibition of tubulin polymerization in human WM164 cells assessed as increase in cytoplasmic soluble tubulin levels at 100 nM after 18 hrs using DAPI by immunofluorescence-based confocal microscopic method; assay type: cell-based; method in brief: as §2
[20] = test system: PC-3; experiment: Cytotoxicity against human PC3 cells after 72 hrs by MTS assay; assay type: functional, cell-based; details: PC-3, 72 h; method in brief: as §6
[21] = test system: A-375; experiment: Antimigratory activity in human A375 cells assessed as wound closure at 25 nM after 22 hrs (reference value: 60.7 +/- […]); assay type: functional
[22] = Resistance index, ratio of IC50 for human DU145-TxR cells to IC50 for human DU145 cells; assay type: functional; method in brief: as §6
[23] = test system: RPMI-7951; experiment: Antimigratory activity in human RPMI7951 cells assessed as wound closure at 5 nM after 18 hrs (reference value: 71.8 +/- 1.8%); assay type: functional
[24] = test system: RPMI-7951; experiment: Antimigratory activity in human RPMI7951 cells after 18 hrs by wound healing assay; assay type: functional, cell-based; method in brief: as §7
[25] = test system: Tubulin (Sus scrofa); experiment: Inhibition of tubulin (porcine brain) polymerization measured every min for 50 mins
[26] = test system: A-375; experiment: Antimigratory activity in human A375 cells assessed as wound closure at 5 nM after 22 hrs (reference value: 60.7 +/- […]); assay type: functional
[27] = Cytotoxicity against human PC3-TxR cells after 72 hrs by MTS assay; assay type: functional, cell-based; method in brief: as §6
[28] = Acute toxicity in nude mouse administered as qd for 5 days; details: in vivo
Method in brief: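 Nude mice, 6–8 weeks old; compound formulated in PEG300 and given as five continuous daily administrations, then monitored for acute toxicity. A single-dose acute MTD was estimated first.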

[29] = test system: A-375; experiment: Antitumor activity against human A375 cells xenografted in nude mouse assessed as tumor growth inhibition at 15 mg/kg, ip administered every other day for 2 weeks relative to control; assay type: functional; details: A-375, ip, 336 h, read-out: TGI; method in brief: as §3
[30] = Antitumor activity against human PC3-TxR cells xenografted in nude mouse assessed as tumor growth inhibition at 30 mg/kg, ip administered every other day for 3 weeks; assay type: functional; details: 504 h, read-out: TGI
Method in brief: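 Nude mice 6–8 weeks old; 2.5 × 10^6 PC-3/TxR cells with Matrigel injected sc into dorsal flank. […] At about 100 mm3 mice were randomized, n = 7. Drug in 2:1 PEG300/PBS given ip every other day. Caliper volume a × b2 × 0.5. TGI computed from start and end mean volumes relative to the vehicle group.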

## COc1ccc2c(c1)CCCN2c1nc(Cl)nc2c(C)csc12
[1]
  IC50: 91.3 nM
[2]
  IC50: 49 nM
[3]
  IC50: 52.6 nM

## COc1cc(N(C)c2nc(Cl)nc3ncccc23)cc(OC)c1OC
[1]
  IC50: > 1000 nM
[2]
  IC50: > 1000 nM
[3]
  IC50: > 1000 nM

## COc1ccc2c(c1)CCCN2c1nc(Cl)nc2cccnc12
[1]
  IC50: 4.4 nM
[2]
  IC50: 4 nM
[3]
  IC50: 4.2 nM

## COc1ccc2c(c1)C(=O)CCN2c1nc(Cl)nc2ncccc12
[1]
  IC50: > 1000 nM
[2]
  IC50: > 1000 nM
[3]
  IC50: > 1000 nM

## COc1ccc2c(c1)CCCN2c1nc(Cl)nc2ncccc12
[1]
  IC50: 8.2 nM
[2]
  IC50: 5.6 nM
[4]
  t1/2: 1.4 h
[5]
  Activity: Active
[6]
  inhibition: Active
[7]
  inhibition in vivo at 30 mg/kg: 72.3%
[8]
  Activity: Active
[9]
  Activity: 25.5%
[10]
  Activity: Active
[11]
  IC50: 18.3 nM
[12]
  Activity: Dose-dependent effect
[13]
  IC50: 19.9 nM
[14]
  Activity: Active
[15]
  Ratio IC50: 0.7
[16]
  Activity: Active
[17]
  Activity: Active
[18]
  inhibition: Active
[19]
  inhibition: Active
[20]
  IC50: 12.7 nM
[3]
  IC50: 5.5 nM
[21]
  Activity: 16.9%
[22]
  Ratio IC50: 1.1
[23]
  Activity: 46.4%
[24]
  Activity: Dose-dependent effect
[25]
  inhibition: Dose-dependent effect
[26]
  Activity: 36.4%
[27]
  IC50: 8.7 nM
[28]
  MTD at 120 h: 50 mg/kg
[29]
  inhibition in vivo at 15 mg/kg: 57.1%
[30]
  inhibition in vivo at 30 mg/kg: 55.6%

## COc1ccc2c(c1)CCCN2c1nc(C)nc2[nH]ncc12
[1]
  IC50: > 1000 nM
[2]
  IC50: > 1000 nM
[3]
  IC50: > 1000 nM

## COc1ccc2c(c1)OCCN2c1nc(Cl)nc2ncccc12
[1]
  IC50: 404 nM
[2]
  IC50: 223 nM
[3]
  IC50: 269 nM

## COc1ccc2c(c1)CCCN2c1nc(Cl)nc2c1cnn2C
[1]
  IC50: > 1000 nM
[2]
  IC50: > 1000 nM
[3]
  IC50: > 1000 nM

## COc1ccc2c(c1)C(O)CCN2c1nc(Cl)nc2ncccc12 (centres undefined)
[1]
  IC50: 41.9 nM
[2]
  IC50: 36.1 nM
[3]
  IC50: 52.6 nM
